Experimental data of several laboratories.
Protocols differ between the studies behind these lines.
FLT3: Receptor-type tyrosine-protein kinase FLT3 (FLT3, Homo sapiens, UniProt P36888)
FLT3 N841I: Receptor-type tyrosine-protein kinase FLT3 (FLT3, Homo sapiens, UniProt P36888, N841I)

Compound | target | read-out | action | method | concentration | measurement | value
Cn1cc(-c2cccc(N3CCc4c(sc5c4CC(C)(C)C5)C3=O)c2CO)cc(Nc2ccncn2)c1=O | FLT3 | enzyme activity | inhibitor |  | 1 µM | inhibition | -6%
Cc1nn(C)cc1-c1nc2c(N3CCN(Cc4ccc(Cl)cc4)CC3)c(Cl)cnc2[nH]1 | FLT3 N841I | binding |  | competition with immobilised ligand | 1 µM | remaining binding | 0%
COc1ncccc1-c1cnn2ccc(N3CCN(C(=O)OC(C)C)CC3)nc12 | FLT3 | binding |  | competition with immobilised ligand | 1 µM | remaining binding | 100%
CC(C)(C)c1cc(C=C(C#N)C#N)cc(Br)c1O | FLT3 | enzyme activity | inhibitor |  | 0.5 µM | remaining activity | 102%
Cn1cncc1[C@@](O)(COc1ccc(C#N)cc1-c1ccc(OC(F)(F)F)cc1)c1ccc(C#N)cc1 | Receptor-type tyrosine-protein kinase FLT3 (FLT3, Homo sapiens, UniProt P36888, ITD) | cell-free assay |  | competition with immobilised ligand | 1 µM | remaining binding | 89%
C#Cc1n[nH]c2c(-c3cn([C@@H](C)c4ccccc4)c(=O)[nH]c3=O)cc(F)cc12 | FLT3 | enzyme activity | inhibitor |  | 0.1 µM | inhibition | 4.9%
Nc1ncc(-c2nc(N3CCOCC3)nc(N3CCOCC3)n2)c(C(F)F)n1 | FLT3 N841I | binding |  | competition with immobilised ligand | 10 µM | remaining binding | 46%
C#Cc1n[nH]c2c(-c3cn(C(C)c4ccccn4)c(=O)[nH]c3=O)cc(F)cc12 (centres unmarked) | FLT3 | enzyme activity | inhibitor |  | 1 µM | inhibition | 8%
Cn1cc(-c2cc(F)cc(N3CCn4c(cc5c4CCCC5)C3=O)c2CO)cc(Nc2ccc(N3CCN(C4COC4)CC3)cn2)c1=O | FLT3 | enzyme activity | inhibitor |  | 0.1 µM | inhibition | 12%
O=c1[nH]c2ccccc2n1C1CCN(Cc2ccc(-c3[nH]c4cc5ncnc5cc4nc3-c3ccccc3)cc2)CC1 | FLT3 | cell-free assay |  |  | 0.5 µM | remaining signal | 94.6%
N#CC1(c2ccccn2)CCN(Cc2cc(C(=O)O)c(=O)n3ccccc23)CC1 | Receptor-type tyrosine-protein kinase FLT3 (FLT3, Homo sapiens, UniProt P36888, F691L/ITD) | cell-free assay |  | competition with immobilised ligand | 1 µM | remaining binding | 100%
